Measured values of several laboratories.
Lines come from different studies, so protocols differ.
Effect on: cell growth or viability

Compound	cell line	technique	time	IC50 [nM]
CN(C)C/C=C/C(=O)Nc1cc2c(Nc3ccc(F)c(Cl)c3)ncnc2cc1O[C@H]1CCOC1	SW620/AD300	MTT	72 h	4300
C[C@H]1[C@H](C)CC[C@]2(C(=O)O)CC[C@]3(C)C(=CC[C@@H]4[C@@]5(C)CC[C@H](O)C(C)(C)[C@@H]5CC[C@]43C)[C@H]12	DLD-1	–	48 h	13000
Cc1cnc(NC2CCOCC2)nc1-n1cnc(C(=O)NC(CN)c2cc(F)cc(Cl)c2)c1 (centres unmarked)	U-2973	MTS	–	300
CCN1C(=O)N(c2c(F)c(OC)cc(OC)c2F)Cc2cnc3[nH]c(CN4CCOCC4)cc3c21	MFE-296	ATP luminescence	96 h	56
CCn1c(=O)c(-c2ccc(-c3cncs3)cc2Cl)cc2cnc(Nc3ccc(N4CCN(C)CC4)cc3)nc21	BXPC-3	MTT	24 h	3030
CCC[C@H](Nc1nc(-c2ccc(NC(=O)NCC)c(OC)c2)ncc1C)c1cccnc1	BXPC-3	fluorescence	72 h	37.1
COc1cc([C@@H]2c3cc4c(cc3[C@@H](O[C@@H]3O[C@@H]5CO[C@@H](C)O[C@H]5[C@H](O)[C@H]3O)[C@H]3COC(=O)[C@H]23)OCO4)cc(OC)c1O	DLD-1	fluorescence	48 h	1300
Cc1nc(Nc2ncc(C(=O)Nc3c(C)cccc3Cl)s2)cc(N2CCN(CCO)CC2)n1	BXPC-3	MTT	–	46
CC(=O)O[C@H]1C(=O)[C@@]2(C)[C@H]([C@H](OC(=O)c3ccccc3)[C@]3(O)C[C@H](OC(=O)[C@H](O)[C@@H](NC(=O)c4ccccc4)c4ccccc4)C(C)=C1C3(C)C)[C@]1(OC(C)=O)CO[C@@H]1C[C@@H]2O	BXPC-3	fluorescence	72 h	4
CN(C)CCCN1c2ccccc2Sc2ccc(Cl)cc21	human Hepatocyte	–	–	26000
COc1cc(Nc2nccc(-c3cnn4nc(OC)ccc34)n2)cc(C(F)(F)F)c1	DLD-1	ATP luminescence	–	530
Cc1nc(NC(=O)N2CCC[C@H]2C(N)=O)sc1-c1ccnc(C(C)(C)C(F)(F)F)c1	SW48	ATP luminescence	96 h	154
CC(C)C[C@H](NC(=O)[C@H](Cc1ccccc1)NC(=O)c1cnccn1)B(O)O	SK-N-FI	ATP luminescence	–	13
CC(C)n1ncnc1-c1cn2c(n1)-c1ccc(O[C@@H](C)C(N)=O)cc1OCC2	SW48	ATP luminescence	96 h	21
